Compound activity (PubChem BioAssay)
Shown are actives, neighbours in structure and some others; about 3.5% of the full set was active somewhere.
MrgX1 allo act – positive allosteric modulators of MrgX1, primary screen, HEK293 cells, Fluo-4 calcium flux | Mas-related G-protein coupled receptor member X1 (Homo sapiens), Q96LB2 | FDSS; hits give high values | B-score at 10 µM | 310,000 compounds, 0.63% hits;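 active means plate-corrected calcium response at least 3 library SD above typical, normal starting fluorescence, not activating the receptor alone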;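 further: compound read alongside a low EC10 to EC30 dose of BAM8-22 agonist; peak minus trough fluorescence over baseline measured at the second addition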
RGS4 pot – RGS4 potentiators or activators, primary screen, cell-based, HEK293 M3R inducible RGS4, calcium flux | B-score at 10 µM | AID 463111, 2010 | 310,000 compounds, 0.92% hits | carbachol calcium flux Fluo4; hits give low values;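 active means B-score of the integrated calcium signal more than 4 SD below the library mean, with starting fluorescence not abnormally high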;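 further: negative B-score means reduced calcium response which marks RGS4 activation or potentiation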
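Detection: kinetic calcium fluorescence imaging with Fluo4-AM dye, 2 µM / Material: HEK293 cells with stable M3R and inducible RGS4 / Schedule: recording 10 s baseline at 1 Hz, 100 s post-agonist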
MrgX1 ag – agonists of human MrgX1 receptor, primary screen, HEK293 cells, Fluo-4 calcium flux | Mas-related G-protein coupled receptor member X1 (Homo sapiens), Q96LB2 | Fluo-4 calcium fluorescence, agonist mode; hits give high values | B-score at 10 µM | 310,000 compounds, 0.44% hits | AID 588627, 2011;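 active means calcium response B-score plate-corrected fluorescence ratio at least 3 library SD, with starting fluorescence B-score inside 5 SD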
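Material: MrgX1-expressing HEK293 cells / Dosing: compound as first of three additions / Incubation: overnight seeding, then 1 h dark dye loading / Signal: Fluo-4 NW calcium fluorescence / Evaluation: B-scored fluorescence response ratio / Benchmarks: positive and negative control wells on each plate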
MrgX1 antagonist – antagonists of human MrgX1 receptor, primary screen, HEK293 cells, Fluo-4 calcium flux | Mas-related G-protein coupled receptor member X1 (Homo sapiens), Q96LB2 | B-score at 10 µM | 310,000 compounds, 1.3% hits | BAM8-22 antagonism; hits give low values;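 active means calcium-response B-score plate-corrected more than 3 library SD below zero, starting fluorescence within 5 deviations, no agonist response on first addition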;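 further: peak minus trough fluorescence over baseline after final BAM8-22 challenge near maximal dose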
RGS4 inh – RGS4 inhibitors, primary screen, cell-based, HEK293 M3R inducible RGS4, calcium flux; B-score at 10 µM; 310,000 compounds, 0.45% hits; Fluo-4 calcium flux; hits give high values; triggered by carbachol at its EC20;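 active means B-score, a plate-corrected calcium signal, over three deviations above library mean, with baseline fluorescence within five deviations of library mean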;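 further: RGS4 expression induced by doxycycline in cells with stable M3 receptor; B-score is computed from the integrated fluorescence ratio over baseline after carbachol; higher B-score means a larger calcium signal and so more RGS4 inhibition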
Target sequence (P49798 whole entry, looked up): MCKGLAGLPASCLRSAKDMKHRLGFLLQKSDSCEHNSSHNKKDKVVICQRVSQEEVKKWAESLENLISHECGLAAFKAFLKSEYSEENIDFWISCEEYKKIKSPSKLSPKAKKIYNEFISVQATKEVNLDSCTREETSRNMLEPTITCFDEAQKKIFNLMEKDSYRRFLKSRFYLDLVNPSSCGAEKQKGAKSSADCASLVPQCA
* marks the source's active call; other numbers are inactive results; i = inactive; · = not tested or not shown.

SMILES	MrgX1 allo act	RGS4 pot	MrgX1 ag	MrgX1 antagonist	RGS4 inh
Cc1c(NC(=O)CSc2ncccn2)c(=O)n(-c2ccccc2)n1C	i	i	i	i	i
COc1cc2nc(N(CCCN(C)C)C(=O)c3ccc(S(=O)(=O)N(C)C4CCCCC4)cc3)sc2cc1OC	i	i	i	i	i
CCc1ccccc1S(=O)(=O)Cc1ccc(C(=O)N2CCN(c3ccccc3OC)CC2)o1	i	-7.7*	i	i	i
CCOP(=O)(OCC)C(NC(=O)Nc1ccccc1)c1ccccc1 (stereo unspecified)	i	i	i	-4.8*	i
CC(C)c1ccc([N+](=O)[O-])cc1S(=O)(=O)N1CCN(C)CC1	i	i	i	i	i
CCOC(=O)C1=C(C)N=c2s/c(=C/c3ccc(OCC(=O)O)cc3)c(=O)n2C1c1ccc(F)cc1 (stereo unspecified)	i	-8.3*	i	i	i
COc1cnn(-c2ccc(Br)cc2)c(=O)c1SCc1ccccc1	i	i	i	i	i
O=C(NCCc1ccccc1)c1cnc2n(c1=O)CCS2	i	i	i	i	i
O=C1C2C3C=CC(C3)C2C(=O)N1/N=C/c1cn(Cc2ccc(F)cc2)c2ccccc12 (stereo unspecified)	i	-8*	i	i	i
Cc1cc(C)cc(N(CCC#N)C(=O)COC(=O)C2CCN(c3ccc(C(F)(F)F)cn3)CC2)c1	i	-7*	i	i	i
CC(C)c1ccc2c(c1)C(N1CCNCC1)Cc1ccc(F)cc1S2 (stereo unspecified)	i	-8.7*	i	i	i
O=C(c1ccc([N+](=O)[O-])cc1)N(Cc1ccc(Cl)cc1)N1C(=O)CCCC1=O	i	i	54*	i	i
CCOc1cc2[nH]c(=O)n(CCCC(=O)N(C)Cc3ccccc3)c(=O)c2cc1OCC	7.9*	i	i	i	i
Cc1cc(=O)oc2cc(OCC(=O)N3CC[C@@]4(O)CCCC[C@H]4C3)c(Cl)cc12	i	i	i	i	i
CN1CCN(S(=O)(=O)c2cccc(C(=O)Nc3nc(-c4ccccc4)cs3)c2)CC1	i	i	i	i	i
CCOc1cc(/C=C2/C(=N)N3C(=NC2=O)SN=C3S(C)(=O)=O)ccc1OC(=O)c1ccco1	13*	i	i	i	i
OC(CNCCc1ccc(C(F)(F)F)cc1)COC(c1ccccc1)c1ccccc1 (stereo unspecified)	i	i	i	i	i
CCOc1ccc(CN(C)C(=O)CNC(=O)c2ccc(Br)o2)cc1OC	i	i	i	i	i
CCNC(=S)N/N=C(\C)c1ccc2c(c1)OCCO2	i	i	i	-6.5*	i
CCOC(=O)c1cnc2c(C)cccc2c1NCCc1ccc(OC)c(OC)c1	i	-7.4*	i	i	i
N#CC1=C(N)SC(N)=C(C#N)C1CCc1ccccc1	i	i	i	-5.1*	i
CN(c1ccccc1)c1ccc(/C=C(\CCC(=O)O)c2nc3ccccc3s2)cc1[N+](=O)[O-]	i	i	i	-7.4*	i
COc1cccc(C(=O)N2CCN(Cc3ccccc3Br)CC2)c1	i	i	i	i	i
O=C(c1cc(-c2ccccc2)nc2ccccc12)N1CCN(c2ccccc2O)CC1	i	-7.1*	i	i	i
CCN1C(Nc2ccccc2)=NC[C@@H]1CC(C)C	i	i	i	i	i
SMILES	MrgX1 allo act	RGS4 pot	MrgX1 ag	MrgX1 antagonist	RGS4 inh
O=C(CC1Sc2ccccc2NC1=O)Nc1ccccc1[N+](=O)[O-] (stereo unspecified)	i	i	i	-6.7*	i
Cc1cc(C)n(CC(O)Cn2c3ccccc3c3ccccc32)n1 (stereo unspecified)	i	i	i	i	i
CC(C)n1nc(C(=O)Nc2nc3ccccc3[nH]2)c2ccccc2c1=O	i	-9.5*	i	i	i
O=C(Cn1ccnc1[N+](=O)[O-])NCc1ccccc1	i	-7.7*	i	i	i
Cc1ccc(Cc2c(C)nc3nc(SCC(=O)NCCCN4CCOCC4)nn3c2C)cc1	i	i	i	i	i
c1ccc(CN2CCN(C3=Nc4cccc5cccc3c45)CC2)cc1	·	i	·	·	i
